From ChEMBL document CHEMBL4513216, “Probing the Open Global Health Chemical Diversity Library for Multistage-Active Starting Points for Next-Generation Antimalarials” (ACS Infect Dis, 2020) come the findings set out here.

The nature of this series: Toxicity liver stage against HepG2, at 10uM. It counts as cell-based. Also noted: test concentration 10 uM, cell line HepG2-A16-CD81EGFP. To be noted: human, HepG2-A16-CD81EGFP cells; read-out: INHIBITION
The method, boiled down:
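Uninfected HepG2-A16-CD81EGFP cells, 3 × 10^3 per well, 1536-well, plated on prespotted compound at 10 μM final, parasite-free screening media added to match infected plates; puromycin 10 μM positive, DMSO 0.5% negative; run in parallel with 48 h PbLuc assay at 37 °C, 5% CO2; viability by CellTiter-Glo luminescence, normalized to controls.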

On to `Cc1ccc(OCCC(=O)N(C)CC(=O)Nc2cc(C)on2)c(C)c1`, for which the cytotoxicity at 10 µM is -16.9%.

`CC(=O)N(C)Cc1ccccc1NCc1c(C)noc1C`: the cytotoxicity at 10 µM came to 5.76%.

With `COc1cc(OC)cc(-c2cccc3c2OC(CN)C3)c1` (configuration not stated), the cytotoxicity at 10 µM is -53%.

`CC(Cn1cccn1)NCc1nc(-c2cccc(Cl)c2)no1` (configuration not stated): the cytotoxicity at 10 µM is -9.21%.

`CC(C)(CO)CCCNC(=O)NC1(C)Cc2ccccc2C1`: the cytotoxicity at 10 µM is -1%.

For `Cc1cnn(CC2CCCN2C(=O)c2c(C)noc2C)c1` (configuration not stated), the cytotoxicity at 10 µM is -6.02%.

For the compound `CC(C)N1CC2(CCC1=O)CCN(c1ccnc3ccccc13)CC2`, the cytotoxicity at 10 µM worked out at 3.2%.

`O=C(c1ccc[nH]1)N1CCN(CC2CCOc3ccccc3C2)CC1` (configuration not stated): the cytotoxicity at 10 µM was determined as 4.03%.

Consider `CCN(c1ccsc1C(=O)N1CCC(C)CC1)S(=O)(=O)c1ccccc1`, for which the cytotoxicity at 10 µM stood at 14.7%.

In the case of `c1ccc(CN2CC[C@H]3CO[C@H](CNc4ncccn4)[C@H]3C2)nc1`, the cytotoxicity at 10 µM was -9.63%.

With `Fc1ccccc1OC1CCN(CCn2cc3ccccc3n2)CC1`, the cytotoxicity at 10 µM is 9.25%.

On to `O=C(C1CC1)N1CCCC1C1CCN(Cc2ccccc2)CC1` (configuration not stated), for which the cytotoxicity at 10 µM was -9.37%.

As to `CCn1ncnc1CN1CCc2[nH]cnc2C1CCc1ccccc1` (configuration not stated), the cytotoxicity at 10 µM is 0.0189%.

`COCC(NC(=O)c1cc(NC(C)=O)ccc1Cl)c1ccccn1` (configuration not stated): the cytotoxicity at 10 µM is -12.1%.

For `CCCc1n[nH]c(C2CN(CCS(=O)(=O)CC)CCO2)n1` (configuration not stated), the cytotoxicity at 10 µM is -5.83%.

Take `FC(F)(F)Cn1nnnc1SCCN1CCCCC1`: the cytotoxicity at 10 µM is -61.4%.

Take `Cc1nnc(NC(=O)NCc2cccnc2N(C)C)s1`: the cytotoxicity at 10 µM was -10.3%.

For the compound `CNC(=O)CN1CC[C@H]2CN(C(=O)c3ccc(C)cc3)C[C@H]2C1`, the cytotoxicity at 10 µM was -4.06%.

With `O=C(c1ccco1)N1CC(S(=O)(=O)c2ccc(Cl)cc2)C1`, the cytotoxicity at 10 µM was -2.02%.

For the compound `NC(=O)c1nnn(-c2ccc(Br)cc2)n1`, the cytotoxicity at 10 µM is 6.56%.

Take `CN1CC(NC(=O)CCOc2cccc(Cl)c2)CC1=O` (configuration not stated): the cytotoxicity at 10 µM is -5.4%.

Consider `COCC1CN(S(=O)(=O)N(C)C)Cc2ncn(CC3CC3)c21` (configuration not stated), for which the cytotoxicity at 10 µM was found to be 8.77%.

As for `COC(=O)N1CCC(NC(=O)N2CCCC2c2ccsc2)CC1` (configuration not stated), the cytotoxicity at 10 µM was determined as 10.5%.

Regarding `Cn1ccc(C(=O)NCC2(O)CCN(c3cnccn3)C2)n1` (configuration not stated), the cytotoxicity at 10 µM came out at 3.45%.

Consider `O=C1CCC2(CCN(CC[C@H](O)c3ccccc3)CC2)CN1CCO`, for which the cytotoxicity at 10 µM was -4%.

For the compound `Cc1nc(CN2CCc3cncnc3C2)oc1C`, the cytotoxicity at 10 µM is -12%.

`CN(C)C(=O)c1ccccc1NC(=O)N[C@@H]1c2ccccc2C[C@@H]1O`: the cytotoxicity at 10 µM was -43.1%.

Turning to `CN(CCO)Cc1nnc(C2CCN(C(=O)c3cccnc3)CC2)n1C`, the cytotoxicity at 10 µM stood at 11.4%.

For the compound `CCCc1nnc(NCCc2noc(C3CCCC3)n2)o1`, the cytotoxicity at 10 µM is 20.2%.

Consider `O=C(CC1CC1)NCc1cn2c(n1)CN(C(=O)C1CCOCC1)CC2`, for which the cytotoxicity at 10 µM was -73.2%.

Turning to `Cc1nc(CN2CCCC(N(C)CC3(O)CCCCC3)C2)no1` (configuration not stated), the cytotoxicity at 10 µM is -10.3%.

Turning to `CCOC(C)c1nccn1Cc1c(C)noc1C` (configuration not stated), the cytotoxicity at 10 µM turned out to be 3.11%.

With `CC(C)N1[C@H](Cn2cccn2)C[C@@H]2CN(Cc3ccoc3)CC[C@@H]21`, the cytotoxicity at 10 µM was -153%.

Regarding `Cn1cccc1C(=O)NCc1cnc2n1CCN(c1ccccn1)C2`, the cytotoxicity at 10 µM is -2.74%.

Turning to `CCS(=O)(=O)NC[C@]12COC[C@H]1CN(Cc1cccnc1OC)C2`, the cytotoxicity at 10 µM worked out at 1.97%.

On to `O=C(c1ccc(F)cc1F)N1CC[C@H](O)[C@@H](N2CCOCC2)CC1`, for which the cytotoxicity at 10 µM is 2.62%.

For the compound `CC(NS(=O)(=O)N(C)C(C)C)C(=O)N(C)C` (configuration not stated), the cytotoxicity at 10 µM amounted to 7.95%.

With `COC(=O)c1cccnc1N1CCC(Oc2cccc(F)c2)CC1`, the cytotoxicity at 10 µM worked out at 3.31%.

With `CN(CC1CCOC1)S(=O)(=O)c1cccc(C(=O)N2CCOCC2)c1` (configuration not stated), the cytotoxicity at 10 µM was -13.3%.

Turning to `CCOc1ccc2nc(CN3CCOC(CN)C3)ccc2c1` (configuration not stated), the cytotoxicity at 10 µM is -3.54%.

As for `Cc1ccccc1CSc1nc(N)cc(N2CCC(CC(N)=O)CC2)n1`, the cytotoxicity at 10 µM is -10.4%.

Consider `Cc1ncnc(NC(CC(C)(C)C)c2cccnc2)c1C` (configuration not stated), for which the cytotoxicity at 10 µM is 1.65%.

`O=C(Nc1ccc2c(c1)C(=O)NC2=O)c1ccc(Cl)s1`: the cytotoxicity at 10 µM was -3.96%.

As to `COc1ccc(NC(=O)Cn2nc(C)c(C)cc2=O)cc1OC`, the cytotoxicity at 10 µM is -20.4%.

Consider `COc1nsc2nc(C3CCCN3C(C)=O)ccc12` (configuration not stated), for which the cytotoxicity at 10 µM was found to be 6.78%.

Regarding `O=C(c1ccncc1)N1CCCC1C1CCN(Cc2ccccc2)CC1` (configuration not stated), the cytotoxicity at 10 µM is 7.43%.

Turning to `Cc1ccc2c(c1)C(NC(C)C)CC21CCNCC1` (configuration not stated), the cytotoxicity at 10 µM was -10.6%.

On to `COc1ccc(OC)c(C(O)CNC(=O)Nc2ccc(F)cc2F)c1` (configuration not stated), for which the cytotoxicity at 10 µM was -2.74%.

For `Cc1cc(N(C)C)nc(N2CCCC2c2ccccn2)n1` (configuration not stated), the cytotoxicity at 10 µM worked out at 3.16%.

For `O=C(O)[C@@H]1CN(C(=O)CN2CCCCCC2)C[C@H]1c1ccccc1`, the cytotoxicity at 10 µM was determined as 4.97%.

For `CC(C)c1csc(NC(=O)NC2CCCN(c3cnn(C)c3)C2)n1` (configuration not stated), the cytotoxicity at 10 µM is 15%.

Consider `c1cncc(C(Cn2cnnc2)N2CCOCC2)c1` (configuration not stated), for which the cytotoxicity at 10 µM was -5.11%.

As to `COc1cc2[nH]c(=O)c(CN3CCCC3C)cc2c(OC)c1OC` (configuration not stated), the cytotoxicity at 10 µM is -7.74%.

`CC(C)C(=O)NCc1ccnc(Oc2ccc(F)cc2)c1`: the cytotoxicity at 10 µM is 6.06%.

Regarding `CC(C)N1CCCCC1c1cc(CO)[nH]n1` (configuration not stated), the cytotoxicity at 10 µM was 4.61%.

`CCc1noc(CN2CCOC3(CCCC3)C2)n1`: the cytotoxicity at 10 µM was -3.54%.

In the case of `CN1CCN(C(=O)c2cc(C#N)cn2C)c2ccccc2C1`, the cytotoxicity at 10 µM was 5.45%.

Regarding `Cc1nc(CO[C@H]2CN(C(=O)c3cccnc3)[C@@H]3COC[C@H]23)cs1`, the cytotoxicity at 10 µM was -110%.

`Cc1cccc(CN2C[C@@H]3CN(C(=O)C4CC=CC4)C[C@@H]3C2=O)n1`: the cytotoxicity at 10 µM was determined as 2%.

Regarding `CC(C)C(NC(=O)NCC1CC1)c1nnc2n1CCC2` (configuration not stated), the cytotoxicity at 10 µM was -7.44%.

As to `Cc1nc(-c2noc3ccc(C(=O)NCCN(C)C)cc23)co1`, the cytotoxicity at 10 µM was 2.25%.

On to `CO[C@@H]1CCN(c2ncc(F)cn2)[C@H]1Cc1cnn(C)c1`, for which the cytotoxicity at 10 µM is -2.63%.

As to `c1ccc2c(c1)COC1(CCCCC1)N2`, the cytotoxicity at 10 µM is -11.1%.

For the compound `COc1ccc2c(c1)nc1n2[C@@H](CNC(=O)c2ccccn2)COC1`, the cytotoxicity at 10 µM is -3.03%.

Consider `CCCOc1ccc(C(=O)N2CC[C@@H]3CC[C@H](C2)N3)cc1Cl`, for which the cytotoxicity at 10 µM is -6.94%.

Take `O=C(Cc1ccsc1)N1C[C@@H]2CN(Cc3ccoc3)CCO[C@@H]2C1`: the cytotoxicity at 10 µM is -1.73%.

As to `COC(=O)Cn1ccc(NS(=O)(=O)c2ccc3c(c2)CCC3)n1`, the cytotoxicity at 10 µM was found to be 10.6%.

`Cc1cc(N2CCCC2(C)c2nc(C)cc(C(=O)N(C)C)n2)ncn1` (configuration not stated): the cytotoxicity at 10 µM was -0.846%.

`Clc1ccc2cccnc2c1CN1CCn2c(nnc2C2CC2)C1`: the cytotoxicity at 10 µM was -2.19%.

For `Cc1ccc(C(=O)NCC2CCN(Cc3ccccc3C#N)C2)cn1` (configuration not stated), the cytotoxicity at 10 µM is 1.48%.

Take `CCc1cnc(N2CCC(=O)N(CC3CC3)C(C(C)C)C2)nc1` (configuration not stated): the cytotoxicity at 10 µM is -6.28%.

For `CC(c1ccc(F)cc1F)N1CCN(Cc2nccn2C)CC1` (configuration not stated), the cytotoxicity at 10 µM is -11.7%.

Take `CCc1nc(Nc2cccc(C(=O)NC)c2)c2c(n1)c(C)nn2CC`: the cytotoxicity at 10 µM stood at 1.41%.

Consider `CN1[C@@H](C(=O)NCC2CC2)C[C@@H]2CN(c3ncccn3)C[C@@H]21`, for which the cytotoxicity at 10 µM came out at 9.85%.

For the compound `Cc1cc(=O)[nH]c(=O)n1Cc1ccccc1`, the cytotoxicity at 10 µM is -42.6%.

As to `Cc1ccc(C(NC(=O)Cn2cc(C3CC3)nn2)C2CC2)cc1` (configuration not stated), the cytotoxicity at 10 µM was -5.36%.

With `O=C(c1ccncc1)N1CCCC(c2ncncc2-c2ccncc2)C1` (configuration not stated), the cytotoxicity at 10 µM is -17.2%.

As to `Cc1c(CCC(=O)Nc2ccc(Cl)cn2)cnn1C`, the cytotoxicity at 10 µM was 0.678%.

For `CNc1ncc(CN(C)C(=O)c2c[nH]nc2-c2cccc(F)c2)cn1`, the cytotoxicity at 10 µM is -4.69%.

For `COc1ccc(CC(=O)N2CCCC2c2nc(C)c(C)c(O)n2)cc1` (configuration not stated), the cytotoxicity at 10 µM was -17.7%.

Consider `O=C(COc1cccc2c1CCC2=O)NCCOc1ccccc1`, for which the cytotoxicity at 10 µM came to 10.5%.

As for `CNC(=O)c1csc(-c2cccnc2)n1`, the cytotoxicity at 10 µM amounted to 3.19%.

For the compound `CC(C)NC1CCc2c(ccc(=O)n2CCN2CCOCC2)C1` (configuration not stated), the cytotoxicity at 10 µM is 7.64%.

Take `Cn1nc(COCC2CC2)c2c1CCN(Cc1ccco1)C2`: the cytotoxicity at 10 µM was -1.77%.

On to `COc1ncc(-c2ccc(C(N)=O)cc2)c(OC)n1`, for which the cytotoxicity at 10 µM was -5.9%.

`O=C1N(Cc2ccccc2)C[C@H]2CN(Cc3ccccc3Cl)CCN12`: the cytotoxicity at 10 µM stood at 2.23%.

On to `CCCS(=O)(=O)N1C[C@@H]2C[C@H](C(=O)Nc3cccnc3)[C@H](C1)O2`, for which the cytotoxicity at 10 µM was -78.8%.

As for `Cc1ccc(NCc2cn3c(n2)CN(Cc2ccc(C)o2)CC3)nn1`, the cytotoxicity at 10 µM stood at 8.19%.

As for `CC(C)c1nc2c(n1C)CCN(CC(=O)Nc1ccc(Cl)cn1)C2`, the cytotoxicity at 10 µM was determined as 0.241%.

For `CCCNC(=O)C(C)n1cc(Br)cn1` (configuration not stated), the cytotoxicity at 10 µM was -19.7%.

As to `CC(=O)N1CCCC2(C1)CN(c1nncs1)CCO2` (configuration not stated), the cytotoxicity at 10 µM was -102%.

Take `CC(NC(=O)NC1CCN(CC2CCCC2)CC1)c1nccs1` (configuration not stated): the cytotoxicity at 10 µM was found to be 3.2%.

As for `N#Cc1ccnc(N2CCN(CC(O)c3ccc(F)c(F)c3)CC2)c1` (configuration not stated), the cytotoxicity at 10 µM came out at 2.8%.

Regarding `O=C(c1ccnnc1)N1CCn2cc(CN3CCCCC3)nc2C1`, the cytotoxicity at 10 µM is -74.9%.

Consider `Cc1ccn(CC(=O)NCCCOc2ccccc2F)c(=O)c1`, for which the cytotoxicity at 10 µM is -5.79%.

For `Cc1ccc2c(n1)N(Cc1ccncc1)CCN(S(C)(=O)=O)C2`, the cytotoxicity at 10 µM was -77.2%.

As to `O[C@@H]1C[C@@H](c2nc(-c3ccc(OC(F)(F)F)cc3)no2)N(CC2CC2)C1`, the cytotoxicity at 10 µM was determined as 1.32%.
